The source made the active and inactive calls. The rule behind the calls is not given here.
Tests used:
[1] = Half life in monkey at 10 mg/kg, po administered as suspension in 20% cyclodextrin; format: ADME, organism-based, Macaca mulatta; conditions: rhesus monkey, in vivo
Summary of the method: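 Male, fasted monkeys given a 10 mg/kg oral formulation as part of an iv/po PK study. Plasma exposure and half-life were derived.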

[2] = Cmax in dog at 10 mg/kg, po administered as API capsule; format: ADME, organism-based, Canis lupus familiaris; parameters: dose 10 mg/kg, route oral; conditions: in vivo
GTPase KRas = GTPase KRas (Homo sapiens, UniProt P01116, G13D); experiment: Inhibition of KRAS G13D mutant in human HCT116 cells assessed as inhibition of ERK phosphorylation by ELISA; format: cell-based, HCT-116
GTPase KRas, sequence (P01116 whole entry G13D): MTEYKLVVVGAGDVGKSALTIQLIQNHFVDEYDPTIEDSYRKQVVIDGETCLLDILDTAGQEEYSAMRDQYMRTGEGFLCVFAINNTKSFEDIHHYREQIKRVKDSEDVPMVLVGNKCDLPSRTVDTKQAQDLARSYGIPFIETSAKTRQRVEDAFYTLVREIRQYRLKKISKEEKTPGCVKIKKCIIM
Summary of the method: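 HCT116 cells (KRAS G13D, BRAF WT; RAF signalling via CRAF) were treated with compound, and the change in cellular phospho-ERK was measured. IC50 was taken as the concentration inhibiting phospho-ERK.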

[3] = target: Dual specificity mitogen-activated protein kinase kinase; MEK1/2 (Homo sapiens, UniProt P36507+Q02750); experiment: Inhibition of MEK (unknown origin)
[4] = Paradoxical activation of RAS/RAF/MEK signaling pathway in human HCT116 cells expressing wild type BRAF assessed as ERK phosphorylation at >100 nM; format: cell-based; conditions: HCT-116
[5] = Half life in monkey at 1 mg/kg, iv administered as 20% cyclodextrin solution; format: ADME, organism-based, Macaca mulatta; conditions: rhesus monkey, in vivo
Summary of the method: (§1)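 Single 1 mg/kg iv dose given as a 20% cyclodextrin solution to rat, dog (male, fasted, crossover, n = 4) or monkey (male, fasted). Clearance, volume of distribution and half-life were calculated. Clearance is also expressed relative to species hepatic blood flow (Qh).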

[6] = Half life in Sprague-Dawley rat at 1 mg/kg, iv administered as suspension in 20% cyclodextrin; format: ADME, organism-based; conditions: in vivo
Canis familiaris = experiment: Clearance in dog at 1 mg/kg, iv administered as suspension in 20% cyclodextrin relative to hepatic blood flow; format: ADME, organism-based, Canis lupus familiaris; conditions: in vivo
[7] = Cmax in Sprague-Dawley rat at 10 mg/kg, po administered as suspension in 1% HEC; format: ADME, organism-based; parameters: dose 10 mg/kg, route oral; conditions: in vivo
A-375 = experiment: cells; conditions: Homo sapiens, A-375, 72 h
[8] = Clearance in monkey at 1 mg/kg, iv administered as 20% cyclodextrin solution; format: ADME, organism-based, Macaca mulatta; conditions: rhesus monkey, in vivo; summary of the method: as §1
[9] = Clearance in dog at 1 mg/kg, iv administered as 20% cyclodextrin solution; format: ADME, organism-based, Canis lupus familiaris; conditions: in vivo; summary of the method: as §1
[10] = Clearance in Sprague-Dawley rat at 1 mg/kg, iv administered as suspension in 20% cyclodextrin; format: ADME, organism-based; conditions: in vivo
[11] = Permeability across MDCK cells expressing MDR1; format: ADME, cell-based, Canis lupus familiaris; conditions: dog, read-out: permeability

SMILES: CNc1ncc2cc(-c3cc(NC(=O)NCCC(C)(C)C)c(F)cc3C)c(C)nc2n1 [LY-3009120]
- half-life [1]: 3.5 h
- Cmax [2]: 0.0028 µg/mL
- IC50 (GTPase KRas): 0.15 µM
- IC50 [3]: > 20 µM
- Activity [4]: inactive
- half-life [5]: 1 h
- half-life [6]: 1.1 h
- CL (Canis familiaris): 30%
- Cmax [7]: 0.0344 µg/mL
- IC50 (A-375): 0.0092 µM
- clearance [8]: 1.55 L/h/kg
- clearance [9]: 0.876 L/h/kg
- clearance [10]: 2.05 L/h/kg
- Papp [11]: 470 nm/s
